How the values were obtained:
[1] = test system: LN229-Lux cells (constitutive luciferase reporter gene); experiment: constitutive luciferase reporter control assay in LN229-Lux cells; assay type: cell-based, human; details: control for inhibition of luciferase per se
Procedure, shortened: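 LN229-Lux cells carry a constitutive luciferase reporter driven by a retroviral LTR promoter. They were grown in DMEM with 10% serum, seeded at 3 × 10⁴ per well and treated with test compound in 1% DMSO medium under normoxia. Lysates were read for luminescence with luciferase substrate. Values are % of untreated control extracts, in triplicates.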

[2] = metabolic stability in mouse liver homogenate; assay type: in vitro ADME; details: mouse liver homogenate in PBS (1:2 w/v), pH 7.4
Procedure, shortened: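 Test compound (20 μM) was incubated at 37 °C with shaking in fresh mouse liver homogenate in PBS pH 7.4 (1/2 w/v). At set times, samples were extracted with acetonitrile, dried and reconstituted in mobile phase. They were quantified by reverse-phase C₈ HPLC with photodiode-array detection, using α-naphthoflavone (2 μM) as internal standard and standard curves linear over 1–50 μM. Run in triplicate.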

[3] = test system: HIF transcriptional activity; experiment: HIF-dependent luciferase reporter assay in LN229-V6R cells under hypoxia; assay type: cell-based, human; details: for inhibition of HIF-1 transcriptional activity (HRE-mediated luciferase) at 10 μM: one day
Procedure, shortened: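 LN229-V6R cells carry a stably integrated hypoxia/HIF-inducible luciferase reporter and were grown in DMEM with 10% serum. Cells were seeded at 3 × 10⁴ per well, held in normoxia (21% O₂, 5% CO₂) for 24 h, then given DMEM with 1% DMSO with or without test compound (2.5, 5.0, 10.0 μM). After 1 h at 37 °C, cells went to hypoxia (1% O₂) for 24 h. Cells were washed and lysed, and extract luminescence was read with luciferase substrate. Triplicates, expressed as % of untreated control.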

HIF-1α = HIF-1α protein levels in LN229-V6R cells under hypoxia by western blot; assay type: cell-based, human; details: 3-100 μM, hypoxia 24 hours
Procedure, shortened: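 LN229-V6R cells (2 × 10⁵) were seeded in 35 mm dishes and kept under normoxia for 24 h. Fresh DMEM with 1% DMSO and test compound (3, 6, 12, 25, 50 or 100 μM) was added, then 1 h at 37 °C in normoxia, then 24 h in hypoxia (1% O₂). Lysates in SDS loading buffer were run on a 4–12.5% gradient gel and blotted with anti-HIF-1α (1:500) and anti-β-actin (1:3,000), with HRP/ECL detection. Each blot was done at least twice.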

LogP7.4 measurement = assay type: physicochemical; details: pH 7.4; shake flask method (6a, 6g) or HPLC method (1, 6b-6f, 6h-6l)
Procedure, shortened: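 Shake-flask method (OECD 107): 1-octanol and 0.2 M phosphate buffer pH 7.4 were mutually presaturated by stirring for 24 h at room temperature. 1–2 mg test compound was partitioned between 2 mL each phase, in duplicate. The aqueous phase was quantified by HPLC at 254 nm against standard curves. HPLC method (OECD 117): C₁₈ column with methanol:water:triethylamine 70:30:0.1 at 2 mL/min, calibrated with the shake-flask compounds, aniline, benzene, toluene and chlorobenzene.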

| SMILES | luciferase activity in LN229-Lux cells (constitutive reporter) [1] | inhibition of HIF-1 transcriptional activity (HRE-mediated luciferase) at 10 μM [3] | logP7.4 (LogP7.4 measurement) | further results |
| --- | --- | --- | --- | --- |
| COc1ccc(S(=O)(=O)N(Cc2ccc3c(c2)C=CC(C)(C)O3)c2ccccc2)cc1OC [Compound 1, 3,4-dimethoxy-N-[(2,2-dimethyl-2H-chromene-6-yl)methyl]-N-phenylbenzenesulfonamide] | reduced luciferase activity only in LN229-V6R cells under hypoxia |  |  |  |
| CC(C)CN(Cc1cc(O)c2c(c1)C=CC(C)(C)O2)S(=O)(=O)c1ccncc1 [Compound 6l, N-[(8-hydroxy-2,2-dimethyl-2H-chromen-6-yl)methyl]-N-(2-methylpropan-1-yl)pyridine-4-sulfonamide] |  | 60 ∼ 80% | 1.2 ∼ 1.3 | half-life at 20 μM [2]: 13 to 20 h; concentration from which HIF-1α levels decreased dose-dependently (HIF-1α): 25 µM |
| CO[C@H]1/C=C\C=C(/C)C(=O)NC2=CC(=O)C(NCCN(C)C)=C(C[C@@H](C)C[C@H](OC)[C@H](O)[C@@H](C)/C=C(\C)[C@@H]1OC(N)=O)C2=O [Compound 17-DMAG, reference compound] | inhibited both reporter cell lines |  |  | luciferase activity in LN229-V6R cells (qualitative) [3]: inhibited both reporter cell lines |
| CC(C)N(Cc1ccc2c(c1)C=CC(C)(C)O2)S(=O)(=O)c1ccccn1 [Compound 6a, N-[(2,2-dimethyl-2H-chromen-6-yl)methyl]-N-(propan-2-yl)pyridine-2-sulfonamide] |  | completely |  |  |
| CC(C)CN(Cc1cc(O)c2c(c1)C=CC(C)(C)O2)S(=O)(=O)c1ccccn1 [Compound 6h, N-[(8-hydroxy-2,2-dimethyl-2H-chromen-6-yl)methyl]-N-(2-methylpropan-1-yl)pyridine-2-sulfonamide] |  |  | 1.2 ∼ 1.3 |  |
| COc1cc(CN(C(C)C)S(=O)(=O)c2ccccn2)cc2c1OC(C)(C)C=C2 [Compound 6g, N-[(8-methoxy-2,2-dimethyl-2H-chromen-6-yl)methyl]-N-(propan-2-yl)pyridine-2-sulfonamide] |  | 60 ∼ 80% | 1.2 ∼ 1.3 |  |

— paper PMC3756490 (Journal of medicinal chemistry, 2012)
